How the values were obtained:
[1] = system: RAS-GTP levels in HeLa cells; test: RAS-GTP levels in HeLa cells; type: cell-based; conditions: 10 min treatment; for change in RAS-GTP levels: up to 30 μM
Method in brief: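 HeLa (WT KRAS) cells exposed to test compound for 10 min at concentrations up to 30 μM. RAS-GTP levels were measured together with the accompanying pERK1/2 T202/Y204 levels. EGF (50 ng/mL, 5 min) served as the positive control for pathway stimulation. Data are representative of two independent experiments.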

[2] = molecular target: SOS1-mediated nucleotide exchange on RAS (Homo sapiens, UniProt Q07889); test: SOS1-mediated nucleotide exchange assay; type: biochemical
Sequence of SOS1-mediated nucleotide exchange on RAS (Q07889 564-1049 limits assumed): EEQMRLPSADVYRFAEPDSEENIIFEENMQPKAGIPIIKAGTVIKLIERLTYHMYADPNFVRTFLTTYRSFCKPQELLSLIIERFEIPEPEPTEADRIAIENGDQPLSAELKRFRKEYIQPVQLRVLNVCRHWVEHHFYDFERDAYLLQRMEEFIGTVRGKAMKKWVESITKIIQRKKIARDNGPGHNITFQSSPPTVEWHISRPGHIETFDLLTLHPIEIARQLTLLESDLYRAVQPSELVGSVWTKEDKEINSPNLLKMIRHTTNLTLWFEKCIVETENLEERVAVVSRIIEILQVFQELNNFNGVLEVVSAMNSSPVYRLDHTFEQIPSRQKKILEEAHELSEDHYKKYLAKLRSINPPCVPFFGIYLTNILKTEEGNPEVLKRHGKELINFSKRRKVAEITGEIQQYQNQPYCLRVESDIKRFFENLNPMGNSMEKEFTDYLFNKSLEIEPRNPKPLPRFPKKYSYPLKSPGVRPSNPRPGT
Sequence of SOS1-mediated nucleotide exchange on RAS (P01112 1-166 partner limits assumed): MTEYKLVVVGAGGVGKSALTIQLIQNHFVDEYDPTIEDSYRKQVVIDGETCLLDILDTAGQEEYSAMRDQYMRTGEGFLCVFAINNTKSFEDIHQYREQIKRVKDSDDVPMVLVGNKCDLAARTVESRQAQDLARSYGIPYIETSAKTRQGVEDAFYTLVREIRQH

Row | SMILES | change in RAS-GTP levels [1] | further results
1 | Cc1cc(Cn2c(N3CCNCC3)nc3c(-c4cncnc4C)cc(Cl)cc32)cc(C)c1F [Compound 55, 6-Chloro-1-(4-fluoro-3,5-dimethylbenzyl)-4-(4-methylpyrimidin-5-yl)-2-(piperazin-1-yl)-1H-benzo[d]imidazole] | only modest increases in RAS-GTP levels | –
2 | Cc1cc(Cn2c(N3CCNCC3)nc3ccc(Cl)cc32)cc(C)c1F [Compound 29, 6-Chloro-1-(4-fluoro-3,5-dimethylbenzyl)-2-(piperazin-1-yl)-1H-benzo[d]imidazole] | – | EC50 [2]: < 1000 nM
3 | Cc1cc2ncn(Cc3ccc(F)c(Cl)c3)c2cc1C [Compound 4, 1-(3-Chloro-4-fluorobenzyl)-5,6-dimethyl-1H-benzo[d]imidazole] | – | nucleotide exchange activation ([2]; in words): negligible nucleotide exchange activation
4 | Cc1cc(Cn2c(N3CC4(CNC4)C3)nc3c(-c4cncnc4C)cc(Cl)cc32)cc(C)c1F [Compound 60, 6-Chloro-1-(4-fluoro-3,5-dimethylbenzyl)-4-(4-methylpyrimidin-5-yl)-2-(2,6-diazaspiro[3.3]heptan-2-yl)-1H-benzo[d]imidazole] | only modest increases in RAS-GTP levels | –
5 | Cc1cc(Cn2c(N3CCNCC3)nc3c(N4CCN(C)CC4)cc(Cl)cc32)cc(C)c1F [Compound 42, 6-Chloro-1-(4-fluoro-3,5-dimethylbenzyl)-4-(4-methylpiperazin-1-yl)-2-(piperazin-1-yl)-1H-benzo[d]imidazole] | substantial increases in RAS-GTP levels at 10–30 μM | lowest concentration inducing small increases in RAS-GTP [1]: 0.3 µM
6 | Cc1ncncc1-c1cc(Cl)cc2c1nc(N1CC3(CNC3)C1)n2Cc1ccc(F)cc1 [Compound 61, 6-Chloro-1-(4-fluorobenzyl)-4-(4-methylpyrimidin-5-yl)-2-(2,6-diazaspiro[3.3]heptan-2-yl)-1H-benzo[d]imidazole] | only modest increases in RAS-GTP levels | –
7 | Cc1cc(Cn2c(N3CC4(CNC4)C3)nc3c(N4CCN(C)CC4)cc(Cl)cc32)cc(C)c1F [Compound 64, 6-Chloro-1-(4-fluoro-3,5-dimethylbenzyl)-4-(4-methylpiperazin-1-yl)-2-(2,6-diazaspiro[3.3]heptan-2-yl)-1H-benzo[d]imidazole] | substantial increases in RAS-GTP levels at 10–30 μM | lowest concentration inducing small increases in RAS-GTP [1]: 0.3 µM

From PMC8314423 (Journal of medicinal chemistry, 2018)
